Laboratory results reported in ChEMBL document CHEMBL1121429, “Soft drugs. 1. Labile quaternary ammonium salts as soft antimicrobials” (J Med Chem, 1980).

How the values were obtained:
Pseudomonas aeruginosa [1] = assay: Minimum inhibitory concentration of salt was tested against Pseudomonas aeruginosa at 0.1 M NaH2PO4 adjusted to pH 7.0; assay type: functional
Salmonella typhimurium [2] = assay: (§1) Minimum inhibitory concentration of salt was tested against Salmonella Typhimurium […] at 0.1 M NaH2PO4 adjusted to pH 7.0; assay type: functional; conditions: Salmonella enterica
Streptococcus pyogenes [3] = assay: Sterilization time for contact germicidal efficiency (CGE) of salt was tested against at Streptococcus pyogenes at pH 7.0, concentration 1026 ppm; assay type: functional
Staphylococcus aureus [4] = assay: Minimum inhibitory concentration of salt was tested against Staphylococcus aureus aureus at 0.1 M NaH2PO4 adjusted to pH 7.0; assay type: functional
Procedure, shortened: (§2)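 Bacteria grown 18-20 h at 37 °C in tryptose phosphate broth, adjusted to OD650 0.01, then diluted into double-strength medium to about 2 × 10^5 viable organisms/mL. Compound in 0.1 M NaH2PO4 pH 7.0 was serially twofold diluted into sterile water and added 1:1 to the cultures. MIC read after 18-20 h at 37 °C, with viability, sterility and buffer controls.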

Streptococcus pyogenes [5] = assay: Sterilization time for contact germicidal efficiency (CGE) of salt was tested against at Streptococcus pyogenes at pH 8.0, concentration 1008 ppm; assay type: functional
Bacillus subtilis = assay: Minimum inhibitory concentration of salt was tested against Bacillus subtilis at 0.1 M NaH2PO4 adjusted to pH 7.0; assay type: functional
Staphylococcus aureus [6] = assay: Sterilization time for contact germicidal efficiency (CGE) of salt was tested against at Staphylococcus aureus at pH 7.0, concentration 1026 ppm; assay type: functional
Streptococcus pyogenes [7] = assay: Sterilization time for contact germicidal efficiency (CGE) of salt was tested against at Streptococcus pyogenes at pH 6.0, concentration 1009 ppm; assay type: functional
Staphylococcus aureus [8] = assay: Sterilization time for contact germicidal efficiency (CGE) of salt was tested against at Staphylococcus aureus at pH 6.0, concentration 1009 ppm; assay type: functional
Staphylococcus aureus [9] = assay: Sterilization time for contact germicidal efficiency (CGE) of salt was tested against Staphylococcus aureus at pH 7.0, concentration 1026 ppm; assay type: functional
Pseudomonas aeruginosa [10] = assay: Sterilization time for contact germicidal efficiency (CGE) of salt was tested against at Pseudomonas aeruginosa at pH 7.0, concentration 1026 ppm; assay type: functional
Pseudomonas aeruginosa [11] = assay: Sterilization time for contact germicidal efficiency (CGE) of salt was tested against at Pseudomonas aeruginosa at pH 8.0, concentration 1008 ppm; assay type: functional
Streptococcus pyogenes [12] = assay: Minimum inhibitory concentration of salt was tested against Streptococcus pyogenes aureus at 0.1 M NaH2PO4 adjusted to pH 7.0; assay type: functional
Staphylococcus aureus [13] = assay: Sterilization time for contact germicidal efficiency (CGE) of salt was tested against at Staphylococcus aureus at pH 8.0, concentration 1008 ppm; assay type: functional
Pseudomonas aeruginosa [14] = assay: Sterilization time for contact germicidal efficiency (CGE) of salt was tested against at Pseudomonas aeruginosa at pH 6.0, concentration 1009 ppm; assay type: functional
[15] = Toxicity of the salt was tested on white swiss male mice after intraperitoneal administration; assay type: organism-based; conditions: mouse, in vivo, ip
Procedure, shortened: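 Male White Swiss mice (MCR-ICR), 20-23 g, 10-20 per dose. Salt given in isotonic NaCl, pH 7.0 (adjusted with sodium bicarbonate). LD50 with confidence limits was calculated by Litchfield–Wilcoxon.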

Pseudomonas aeruginosa [16] = assay: Sterilization time for contact germicidal efficiency (CGE) of salt was tested against at Pseudomonas aeruginosa at pH 6.0, concentration 1018 ppm; assay type: functional
Staphylococcus aureus [17] = assay: Sterilization time for contact germicidal efficiency (CGE) of salt was tested against Staphylococcus aureus at pH 7.0, concentration 936.0 ppm; assay type: functional
Streptococcus pyogenes [18] = assay: Sterilization time for contact germicidal efficiency (CGE) of salt was tested against at Streptococcus pyogenes at pH 7.0, concentration 936.0 ppm; assay type: functional
Streptococcus pyogenes [19] = assay: Sterilization time for contact germicidal efficiency (CGE) of salt was tested against at Streptococcus pyogenes at pH 7.0, concentration 1039 ppm; assay type: functional
Pseudomonas aeruginosa [20] = assay: Sterilization time for contact germicidal efficiency (CGE) of salt was tested against at Pseudomonas aeruginosa at pH 7.0, concentration 1039 ppm; assay type: functional
Streptococcus pyogenes [21] = assay: Sterilization time for contact germicidal efficiency (CGE) of salt was tested against at Streptococcus pyogenes at pH 7.0, concentration 1038.7 ppm; assay type: functional
Staphylococcus aureus [22] = assay: Sterilization time for contact germicidal efficiency (CGE) of salt was tested against Staphylococcus aureus at pH 7.0, concentration 1038.7 ppm; assay type: functional
Pseudomonas aeruginosa [23] = assay: Sterilization time for contact germicidal efficiency (CGE) of salt was tested against at Pseudomonas aeruginosa at pH 7.0, concentration 1038.7 ppm; assay type: functional
Pseudomonas aeruginosa [24] = assay: Sterilization time for contact germicidal efficiency (CGE) of salt was tested against at Pseudomonas aeruginosa at pH 8.0, concentration 1018 ppm; assay type: functional
Pseudomonas aeruginosa [25] = assay: Sterilization time for contact germicidal efficiency (CGE) of salt was tested against at Pseudomonas aeruginosa at pH 7.0, concentration 936.0 ppm; assay type: functional
Staphylococcus aureus [26] = assay: Sterilization time for contact germicidal efficiency (CGE) of salt was tested against at Staphylococcus aureus at pH 8.0, concentration 1018 ppm; assay type: functional
Streptococcus pyogenes [27] = assay: Sterilization time for contact germicidal efficiency (CGE) of salt was tested against at Streptococcus pyogenes at pH 6.0, concentration 1018 ppm; assay type: functional
Streptococcus pyogenes [28] = assay: Sterilization time for contact germicidal efficiency (CGE) of salt was tested against at Streptococcus pyogenes at pH 8.0, concentration 1018 ppm; assay type: functional
Staphylococcus aureus [29] = assay: Sterilization time for contact germicidal efficiency (CGE) of salt was tested against at Staphylococcus aureus at pH 6.0, concentration 1018 ppm; assay type: functional
[30] = Toxicity of the salt was tested on white swiss male mice after oral administration; assay type: organism-based; conditions: mouse, in vivo
Procedure, shortened: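 Male White Swiss mice (MCR-ICR), 20-23 g, 10-20 per dose, dosed orally. At higher doses the salt was given in 0.8% NaCl brought to pH 5.84 with sodium bicarbonate. LD50 was calculated by Litchfield–Wilcoxon.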

Staphylococcus aureus [31] = assay: Sterilization time for contact germicidal efficiency (CGE) of salt was tested against at Staphylococcus aureus at pH 7.0, concentration 1039 ppm; assay type: functional
Pseudomonas aeruginosa [32] = assay: Sterilization time for contact germicidal efficiency (CGE) of salt was tested against at Pseudomonas aeruginosa at pH 7.0, concentration 1035.9 ppm; assay type: functional
Procedure, shortened: (§3)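 Test solutions of the quaternary salt in buffer stood 30 min at room temperature. 0.2 mL of overnight broth culture was added to 5 mL of solution. Inocula: S. aureus ATCC 6538 6-8 × 10^6 cfu/mL, P. aeruginosa ATCC 9027 12-13 × 10^6/mL, S. pyogenes ATCC 19615 5 × 10^6 cfu/mL. At 0.5-30 min intervals a loop was subcultured into nutrient broth and incubated 7 days at 37 °C. Sterilization time is the first interval giving no growth.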

Salmonella typhimurium [33] = assay: as §1; assay type: functional; conditions: Salmonella enterica; procedure, shortened: as §2; remark: listed apart in the source
Streptococcus pyogenes [34] = assay: Sterilization time for contact germicidal efficiency (CGE) of salt was tested against at Streptococcus pyogenes at pH 7.0, concentration 1035.9 ppm; assay type: functional
Procedure, shortened: (§4)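 Streptococcus pyogenes ATCC 19615 overnight culture, 5 × 10^6 cfu/mL; 0.2 mL into 5 mL test solution of salt in buffer, left 30 min at room temperature beforehand. At timed intervals (0.5 to 30 min), a 3-mm loop was transferred to sterile nutrient broth and incubated at 37 °C for 7 days. Sterilization time is the shortest interval without growth; buffer-only and viability controls were run.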

Staphylococcus aureus [35] = assay: Sterilization time for contact germicidal efficiency (CGE) of salt was tested against Staphylococcus aureus at pH 7.0, concentration 1035.9 ppm; assay type: functional; procedure, shortened: as §3
Staphylococcus aureus [36] = assay: Sterilization time for contact germicidal efficiency (CGE) of salt was tested against at Staphylococcus aureus at pH 8.0, concentration 1013 ppm; assay type: functional
Procedure, shortened: (§5)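 Staphylococcus aureus ATCC 6538, overnight broth culture at 6-8 × 10^6 cfu/mL; 0.2 mL inoculated into 5 mL of buffered quaternary salt solution pre-held 30 min at room temperature. Loop subcultures (3 mm) taken at 0.5-30 min intervals into nutrient broth, incubated at 37 °C for 7 days and read daily. The endpoint is the earliest time giving a growth-free subculture.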

Staphylococcus aureus [37] = assay: Sterilization time for contact germicidal efficiency (CGE) of salt was tested against at Staphylococcus aureus at pH 7.0, concentration 1010 ppm; assay type: functional; procedure, shortened: as §5
Pseudomonas aeruginosa [38] = assay: Sterilization time for contact germicidal efficiency (CGE) of salt was tested against at Pseudomonas aeruginosa at pH 7.0, concentration 1010 ppm; assay type: functional; procedure, shortened: as §3
Streptococcus pyogenes [39] = assay: Sterilization time for contact germicidal efficiency (CGE) of salt was tested against at Streptococcus pyogenes at pH 8.0, concentration 1013 ppm; assay type: functional; procedure, shortened: as §4
Streptococcus pyogenes [40] = assay: Sterilization time for contact germicidal efficiency (CGE) of salt was tested against at Streptococcus pyogenes at pH 6.0, concentration 1016 ppm; assay type: functional; procedure, shortened: as §4
Pseudomonas aeruginosa [41] = assay: Sterilization time for contact germicidal efficiency (CGE) of salt was tested against at Pseudomonas aeruginosa at pH 8.0, concentration 1013 ppm; assay type: functional
Procedure, shortened: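 Pseudomonas aeruginosa ATCC 9027 overnight broth culture (12-13 × 10^6 organisms/mL); 0.2 mL added to 5 mL buffered salt solution held 30 min at room temperature. At intervals from 0.5 to 30 min, a 3-mm loop was subcultured into nutrient broth and incubated at 37 °C for 7 days. Sterilization time is the shortest interval whose subculture gave no growth.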

Pseudomonas aeruginosa [42] = assay: Sterilization time for contact germicidal efficiency (CGE) of salt was tested against at Pseudomonas aeruginosa at pH 7.0, concentration 1010.9 ppm; assay type: functional; procedure, shortened: as §3
Staphylococcus aureus [43] = assay: Sterilization time for contact germicidal efficiency (CGE) of salt was tested against Staphylococcus aureus at pH 7.0, concentration 896.0 ppm; assay type: functional; procedure, shortened: as §3
Streptococcus pyogenes [44] = assay: Sterilization time for contact germicidal efficiency (CGE) of salt was tested against at Streptococcus pyogenes at pH 7.0, concentration 1010 ppm; assay type: functional; procedure, shortened: as §4
Pseudomonas aeruginosa [45] = assay: Sterilization time for contact germicidal efficiency (CGE) of salt was tested against at Pseudomonas aeruginosa at pH 6.0, concentration 1016 ppm; assay type: functional; procedure, shortened: as §3
Streptococcus pyogenes [46] = assay: Sterilization time for contact germicidal efficiency (CGE) of salt was tested against at Streptococcus pyogenes at pH 7.0, concentration 1010.9 ppm; assay type: functional; procedure, shortened: as §4
Staphylococcus aureus [47] = assay: Sterilization time for contact germicidal efficiency (CGE) of salt was tested against at Staphylococcus aureus at pH 6.0, concentration 1016 ppm; assay type: functional; procedure, shortened: as §5
Pseudomonas aeruginosa [48] = assay: Sterilization time for contact germicidal efficiency (CGE) of salt was tested against at Pseudomonas aeruginosa at pH 7.0, concentration 896.0 ppm; assay type: functional; procedure, shortened: as §3
Streptococcus pyogenes [49] = assay: Sterilization time for contact germicidal efficiency (CGE) of salt was tested against at Streptococcus pyogenes at pH 7.0, concentration 896.0 ppm; assay type: functional; procedure, shortened: as §4
Staphylococcus aureus [50] = assay: Sterilization time for contact germicidal efficiency (CGE) of salt was tested against Staphylococcus aureus at pH 7.0, concentration 1010.9 ppm; assay type: functional; procedure, shortened: as §3

## CCCCCCCCCCCC(=O)OC[N+]12CCN(CC1)CC2.[Cl-]
Pseudomonas aeruginosa [1]
  MIC: 1050 µg/mL
Salmonella typhimurium [2]
  MIC: 524 µg/mL
Streptococcus pyogenes [3]
  Time: 0.5 min
Staphylococcus aureus [4]
  MIC: 65.5 µg/mL
Streptococcus pyogenes [5]
  Time: 3 min
Bacillus subtilis
  MIC: 32.8 µg/mL
Staphylococcus aureus [6]
  Time: 0.5 min
Streptococcus pyogenes [7]
  Time: 0.5 min
Staphylococcus aureus [8]
  Time: 7 min
Staphylococcus aureus [9]
  Time: 0.5 min
Pseudomonas aeruginosa [10]
  Time: 3 min
Pseudomonas aeruginosa [11]
  Time: 4 min
Streptococcus pyogenes [12]
  MIC: 32.8 µg/mL
Staphylococcus aureus [13]
  Time: 0.5 min
Pseudomonas aeruginosa [14]
  Time: 0.5 min

## CCCCCCCCCCCCCCCC[n+]1ccccc1.[Cl-]
[15]
  LD50: 10 mg/kg
Pseudomonas aeruginosa [16]
  Time: 0.5 min
Staphylococcus aureus [17]
  Time: 0.5 min
Streptococcus pyogenes [18]
  Time: 0.5 min
Streptococcus pyogenes [19]
  Time: 0.5 min
Pseudomonas aeruginosa [20]
  Time: 0.5 min
Streptococcus pyogenes [21]
  Time: 0.5 min
Staphylococcus aureus [22]
  Time: 0.5 min
Pseudomonas aeruginosa [23]
  Time: 0.5 min
Pseudomonas aeruginosa [24]
  Time: 0.5 min
Pseudomonas aeruginosa [25]
  Time: 0.5 min
Staphylococcus aureus [26]
  Time: 0.5 min
Streptococcus pyogenes [27]
  Time: 0.5 min
Streptococcus pyogenes [28]
  Time: 0.5 min
Staphylococcus aureus [29]
  Time: 0.5 min
[30]
  LD50: 108 mg/kg
Staphylococcus aureus [31]
  Time: 0.5 min

## CCCCCCCC(=O)OC[n+]1ccccc1.[Cl-]
Pseudomonas aeruginosa [32]
  Time: >30 min
Salmonella typhimurium [33]
  MIC: 1060 µg/mL
Streptococcus pyogenes [34]
  Time: >30 min
Staphylococcus aureus [35]
  Time: >30 min

## CCCCCCCCCCCC(=O)OC[n+]1ccccc1.[Cl-]
Pseudomonas aeruginosa [1]
  MIC: 512 µg/mL
Staphylococcus aureus [36]
  Time: 0.5 min
Staphylococcus aureus [37]
  Time: 0.5 min
Pseudomonas aeruginosa [38]
  Time: 0.5 min
Streptococcus pyogenes [39]
  Time: 7 min
Streptococcus pyogenes [40]
  Time: 0.5 min
Pseudomonas aeruginosa [41]
  Time: 2 min
Pseudomonas aeruginosa [42]
  Time: 0.5 min
Staphylococcus aureus [43]
  Time: 0.5 min
Streptococcus pyogenes [44]
  Time: 0.5 min
Pseudomonas aeruginosa [45]
  Time: 0.5 min
Streptococcus pyogenes [46]
  Time: 0.5 min
Staphylococcus aureus [47]
  Time: 1 min
Pseudomonas aeruginosa [48]
  Time: 0.5 min
Streptococcus pyogenes [49]
  Time: 0.5 min
Staphylococcus aureus [50]
  Time: 0.5 min
